Test results reported in ChEMBL document CHEMBL2177002, “Antifungal spectrum, in vivo efficacy, and structure-activity relationship of ilicicolin h” (ACS Med Chem Lett, 2012).
Values after ≈ are worked out from the molar mass of the structure shown. Active and inactive are the calls of the source. The calls are words filed in the database; no cut-off is given here.

How the values were obtained:
[1] = Inhibition of Saccharomyces cerevisiae MY 2141 electron transport protein complex 1/3 using ethanol as substrate assessed as decrease in oxygen consumption measured for 3 mins
Candida albicans [2] = experiment: Ratio of MIC for Candida albicans 15 harboring cytochrome b G37S mutant to MIC for wild type Candida albicans; type: functional
Nakaseomyces glabratus [3] = experiment: Antifungal activity against Candida glabrata MY 1381 after 24 hrs by NCCLS broth microdilution method; type: functional; settings: MY 1381, 24 h
Candida parapsilosis = experiment: Antifungal activity against Candida parapsilosis ATCC 22019 after 24 hrs by NCCLS broth microdilution method; type: functional; settings: Lodderomyces parapsilosis, ATCC 22019, 24 h
Aspergillus fumigatus = experiment: Antifungal activity against Aspergillus fumigatus MF 5668 after 24 hrs by NCCLS broth microdilution method; type: functional; settings: MF 5668, 24 h
Candida albicans [4] = experiment: Antifungal activity against Candida albicans MY 1055 assessed as inhibition of whole cell oxygen consumption at 0.003 ug/mL after 15 mins; type: functional; settings: MY 1055, 0.25 h
[5] = Inhibition of Saccharomyces cerevisiae MY 2141 cytochrome b-c1 complex Qn site in ubiquinol:Cytochrome c reductase
Saccharomyces cerevisiae [6] = experiment: Antifungal activity against Saccharomyces cerevisiae MY 2141 in glucose-based medium after 24 hrs by NCCLS broth microdilution method; type: functional; settings: MY 2141, 24 h
Candida albicans [7] = experiment: Ratio of MIC for Candida albicans 1 harboring cytochrome b G37C mutant to MIC for wild type Candida albicans; type: functional
Candida albicans [8] = experiment: Antifungal activity against Candida albicans MY 1055 infected in DBA/2 mouse assessed as reduction in kidney fungal burden administered as iv tid after 24 hrs; type: functional; settings: MY 1055, Kidney
Method in brief: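 Abbreviated 24 h version of the disseminated C. albicans kidney-burden model in mice. Dosing intravenous, thrice daily, at total doses of 50 or 25 mg/kg/day. Kidney burden compared with controls by Excel t test (p < 0.05). ED90 expressed as mg/kg/day.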

Candida albicans [9] = experiment: Ratio of MIC for Candida albicans 3 harboring cytochrome b G37D mutant to MIC for wild type Candida albicans; type: functional
Candida albicans [10] = experiment: Antifungal activity against Candida albicans after 24 hrs by NCCLS broth microdilution method in presence of 10% mouse plasma; type: functional
Candida albicans [11] = experiment: Ratio of MIC for Candida albicans 5 harboring cytochrome b G37S mutant to MIC for wild type Candida albicans; type: functional
Candida tropicalis = experiment: Antifungal activity against Candida tropicalis MY 1012 after 40 hrs by NCCLS broth microdilution method; type: functional; settings: MY 1012, 40 h
Clavispora lusitaniae = experiment: Antifungal activity against Candida lusitaniae MY 1396 after 24 hrs by NCCLS broth microdilution method; type: functional; settings: MY 1396, 24 h
Candida albicans [12] = experiment: Ratio of MIC for Candida albicans 13 harboring cytochrome b G37C mutant to MIC for wild type Candida albicans; type: functional
Candida albicans [13] = experiment: Ratio of MIC for Candida albicans 8 harboring cytochrome b G37S mutant to MIC for wild type Candida albicans; type: functional
[14] = test system: Meyerozyma guilliermondii; experiment: Antifungal activity against Candida guilliermondii CLY 346 after 24 hrs by NCCLS broth microdilution method; type: functional; settings: CLY 346, 24 h
Candida albicans [15] = experiment: Ratio of MIC for Candida albicans 11 harboring cytochrome b G37C mutant to MIC for wild type Candida albicans; type: functional
Candida albicans [16] = experiment: Ratio of MIC for Candida albicans 12 harboring cytochrome b Q22E mutant to MIC for wild type Candida albicans; type: functional
[17] = Half life in mouse; type: ADME, organism-based; settings: in vivo
Candida albicans [18] = experiment: Antifungal activity against Candida albicans MY 1055 after 24 hrs by NCCLS broth microdilution method; type: functional; settings: MY 1055, 24 h
[19] = Oral bioavailability in mouse; type: ADME, organism-based; settings: in vivo
Candida albicans [20] = experiment: Ratio of MIC for Candida albicans 5 harboring cytochrome b G37D mutant to MIC for wild type Candida albicans; type: functional
[21] = test system: Meyerozyma guilliermondii; experiment: Antifungal activity against Candida guilliermondii CLY 308 after 24 hrs by NCCLS broth microdilution method; type: functional; settings: CLY 308, 24 h
Candida albicans [22] = experiment: Antifungal activity against Candida albicans MY 1055 infected in DBA/2 mouse assessed as reduction in kidney fungal burden administered as po bid for 2 days post infection measured after 4 days; type: functional; settings: MY 1055, Kidney
Method in brief: (§1)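 DBA/2 mice infected intravenously with 5.4 × 10⁴ cfu of C. albicans MY1055. Dosed orally twice daily for 2 days in 10% aqueous DMSO at 50, 25, 12.5 and 6.25 mg/kg. Kidney Candida burden determined 4 days after infection and compared with vehicle-treated controls by Excel t test (p < 0.05). ED90 is the dose giving 90% reduction of kidney C. albicans.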

Candida albicans [23] = experiment: Ratio of MIC for Candida albicans 7 harboring cytochrome b G37D mutant to MIC for wild type Candida albicans; type: functional
Pichia kudriavzevii = experiment: Antifungal activity against Candida krusei CLY 549 after 24 hrs by NCCLS broth microdilution method; type: functional; settings: CLY 549, 24 h
Saccharomyces cerevisiae [24] = experiment: Antifungal activity against Saccharomyces cerevisiae MY 2141 in glycerol-based medium after 24 hrs by NCCLS broth microdilution method; type: functional; settings: MY 2141, 24 h
[25] = Inhibition of bovine ubiquinol-cytochrome c reductase after 2 mins by stopped flow rapid scanning spectroscopy; parameters: species or system Bos taurus
[26] = Inhibition of Saccharomyces cerevisiae MY 2141 NADH:cytochrome c oxidoreductase
Candida albicans [27] = experiment: Antifungal activity against Candida albicans MY 1055 infected in DBA/2 mouse assessed as reduction in kidney fungal burden at 50 mg/kg, po bid administered 2 days post infection measured after 4 days relative to vehicle-treated control; type: functional, organism-based; parameters: dose 50 mg/kg; method in brief: as §1
Candida albicans [28] = experiment: Antifungal activity against Candida albicans MY 1055 infected in DBA/2 mouse assessed as reduction in kidney fungal burden administered as ip tid; type: functional; settings: MY 1055, Kidney
[29] = Selectivity ratio of IC50 for bovine NADH:cytochrome c oxidoreductase to IC50 for Saccharomyces cerevisiae MY 2141 NADH:cytochrome c oxidoreductase
Candida albicans [30] = experiment: Ratio of MIC for Candida albicans 14 harboring cytochrome b G37S mutant to MIC for wild type Candida albicans; type: functional
Candida albicans [31] = experiment: Ratio of MIC for Candida albicans 10 harboring cytochrome b S20I mutant to MIC for wild type Candida albicans; type: functional
[32] = Inhibition of Candida albicans MY 1055 NADH:cytochrome c oxidoreductase; settings: read-out: IC50
Nakaseomyces glabratus [33] = experiment: Antifungal activity against Candida glabrata CLY 574 after 24 hrs by NCCLS broth microdilution method; type: functional; settings: CLY 574, 24 h
Candida albicans [34] = experiment: Ratio of MIC for Candida albicans 4 harboring cytochrome b G37S mutant to MIC for wild type Candida albicans; type: functional
Candida albicans [35] = experiment: Antifungal activity against Candida albicans MY 1055 in glucose-based medium after 24 hrs by NCCLS broth microdilution method; type: functional; settings: MY 1055, 24 h
[36] = Inhibition of rhesus monkey liver NADH:cytochrome c oxidoreductase; parameters: species or system Macaca mulatta
[37] = Inhibition of Saccharomyces cerevisiae MY 2141 electron transport protein complex 4 using ascorbate/TMPD as substrate assessed as decrease in oxygen consumption measured for 3 mins
Cryptococcus neoformans = experiment: Antifungal activity against Cryptococcus neoformans MY 2061 after 40 hrs by NCCLS broth microdilution method; type: functional; settings: MY 2061, 40 h

## C/C=C/[C@@H]1[C@H]2C[C@@H](C)CC[C@@H]2C(C)=C[C@H]1C(=O)c1c(O)c(-c2ccc(O)cc2)c[nH]c1=O [ILICICOLIN H]
[1]
  IC50: 0.008 µg/mL (≈ 0.0185 µM)
Candida albicans [2]
  Ratio: 250
Nakaseomyces glabratus [3]
  MIC: 0.01 µg/mL (≈ 0.0231 µM)
Candida parapsilosis
  MIC: 0.01 µg/mL (≈ 0.0231 µM)
Aspergillus fumigatus
  MIC: 0.08 µg/mL (≈ 0.185 µM)
Candida albicans [4]
  inhibition at 0.003 µg/mL: 100%
[5]
  IC50: 3 nM
Saccharomyces cerevisiae [6]
  MIC: > 50 µg/mL
Candida albicans [7]
  Ratio: 250
Candida albicans [8]
  ED90: 22.3 mg/kg/day
Candida albicans [9]
  Ratio: 250
Candida albicans [10]
  MIC: > 1 µg/mL
Candida albicans [11]
  Ratio: 250
Candida tropicalis
  MIC: 0.01 µg/mL (≈ 0.0231 µM)
Clavispora lusitaniae
  MIC: 0.01 µg/mL (≈ 0.0231 µM)
Candida albicans [12]
  Ratio: 250
Candida albicans [13]
  Ratio: 250
[14]
  MIC: 0.01 µg/mL (≈ 0.0231 µM)
Candida albicans [15]
  Ratio: 250
Candida albicans [16]
  Ratio: 250
[17]
  half-life: 2.5 h
Candida albicans [18]
  MIC: 0.04 µg/mL (≈ 0.0923 µM)
[19]
  bioavailability: 72%
Candida albicans [20]
  Ratio: 250
[21]
  MIC: 0.01 µg/mL (≈ 0.0231 µM)
Candida albicans [22]
  ED90: 15.4 mg/kg
Candida albicans [23]
  Ratio: 250
Pichia kudriavzevii
  MIC: 0.01 µg/mL (≈ 0.0231 µM)
Saccharomyces cerevisiae [24]
  MIC: 0.012 µg/mL (≈ 0.0277 µM)
[25]
  IC50: 200 nM
[26]
  IC50: 2.31 nM
Candida albicans [27]
  Activity: Active
Candida albicans [28]
  ED90: 0.01 mg/kg
[29]
  Ratio IC50: > 70
Candida albicans [30]
  Ratio: 250
Candida albicans [31]
  Ratio: 250
[32]
  IC50: 1.85 nM
Nakaseomyces glabratus [33]
  MIC: 0.01 µg/mL (≈ 0.0231 µM)
Candida albicans [34]
  Ratio: 250
Candida albicans [35]
  MIC: > 50 µg/mL
[36]
  IC50: 0.5 µg/mL (≈ 1.15 µM)
[37]
  IC50: > 10 µg/mL
Cryptococcus neoformans
  MIC: 0.1 µg/mL (≈ 0.231 µM)
